What was measured:
Plasmodium falciparum [1] = assay: Antiplasmodial activity against blood stage forms of multidrug-resistant Plasmodium falciparum Dd2 incubated for 3 days by HRP2 detection based ELISA method; type: functional, organism-based; conditions: Dd2, 72 h
How it was run: (§1)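 Asexual blood-stage P. falciparum kept in continuous culture. Proliferation read by HRP2 ELISA. Each test used 12 serial dilutions. Values are means of at least two independent experiments, each run in duplicate.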

Plasmodium falciparum [2] = assay: Antiplasmodial activity against blood stage forms of chloroquine-sensitive Plasmodium falciparum 3D7 incubated for 3 days by HRP2 detection based ELISA method; type: functional, organism-based; conditions: 3D7, 72 h; how it was run: as §1
Plasmodium falciparum [3] = assay: Antiplasmodial activity against blood stage forms of chloroquine-sensitive Plasmodium falciparum D10 incubated for 3 days by HRP2 detection based ELISA method; type: functional, organism-based; conditions: D10, 72 h; how it was run: as §1
HeLa = assay: Cytotoxicity against human HeLa cells; type: cell-based
How it was run: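 HeLa cytotoxicity values are the mean of two duplicate determinations.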

[4] = Selectivity index, ratio of IC50 for human HeLa cells to IC50 for blood stage forms of multidrug-resistant Plasmodium falciparum Dd2; type: toxicity, cell-based; conditions: HeLa cells versus blood stage Plasmodium falciparum Dd2, read-out: Ratio IC50
How it was run: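 Index computed as HeLa cell IC50 divided by P. falciparum Dd2 IC50. HeLa values are means of two duplicate determinations.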

Plasmodium berghei [5] = assay: Antimalarial activity against Plasmodium berghei infected in NMRI mouse assessed as reduction in parasitemia at 50 mg/kg, po qd for 4 days starting 4 hrs post infection measured on 96 hrs post infection relative to control; type: functional; parameters: scale not given: the % may be the effect or the level left
How it was run: (§2)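 Peters 4-day suppressive test in P. berghei-infected mice, 50 mg/kg once daily orally or intraperitoneally at 4, 24, 48 and 72 h after infection. Compound dissolved or suspended in 70:30 Tween 80/ethanol, then diluted 10× with water. Groups of 3 mice. Blood taken on day 4 (96 h). Activity is the difference in mean % parasitaemia between control and treated groups, as a percent of control.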

Plasmodium berghei [6] = assay: Antimalarial activity against Plasmodium berghei infected in NMRI mouse assessed as mean survival time at 50 mg/kg, po qd for 4 days starting 4 hrs post infection measured on 96 hrs post infection (reference value: 4 days); type: functional
How it was run: (§3)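 Standard 4-day Peters test in P. berghei-infected mice. Compounds dissolved or suspended in 70:30 Tween 80/ethanol, then diluted 10× with water. Given at 50 mg/kg once daily, orally or intraperitoneally, at 4, 24, 48 and 72 h postinfection (n = 3 mice per group). Blood collected at 96 h. Mean survival time reported; […].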

Plasmodium berghei [7] = assay: Antimalarial activity against Plasmodium berghei infected in NMRI mouse assessed as reduction in parasitemia at 50 mg/kg, ip qd for 4 days starting 4 hrs post infection measured on 96 hrs post infection relative to control; type: functional; parameters: scale not given: the % may be the effect or the level left; conditions: route intraperitoneal; how it was run: as §2
Plasmodium berghei [8] = assay: Antimalarial activity against Plasmodium berghei infected in NMRI mouse assessed as mean survival time at 50 mg/kg, ip qd for 4 days starting 4 hrs post infection measured on 96 hrs post infection (reference value: 4 days); type: functional; conditions: route intraperitoneal; how it was run: as §3
Plasmodium falciparum [9] = assay: Antimalarial activity against Plasmodium falciparum infected in SCID mouse engrafted with human erythrocytes assessed as reduction in parasitemia at 50 mg/kg, ip qd for 4 days relative to control; type: functional; parameters: scale not given: the % may be the effect or the level left; conditions: route intraperitoneal
How it was run: (§4)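 P. falciparum SCID mouse model with treated groups of 2 mice and a control group of 5. Dosed orally or intraperitoneally once daily on days 3, 4, 5 and 6 after infection. Blood collected on day 4 after the first treatment; parasitized erythrocytes counted as % relative to control.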

[10] = Inhibition of recombinant Plasmodium falciparum IspC using [3,4,5-13C3]1-Deoxy-D-xylulose 5-phosphate substrate by photometric assay
How it was run: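 Pf IspC inhibition values are mean ± SD from nine or more data points, obtained by nonlinear regression analysis.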

Plasmodium berghei [11] = assay: Antimalarial activity against Plasmodium berghei infected in NMRI mouse assessed as reduction in parasitemia at 30 mg/kg, po qd for 4 days starting 4 hrs post infection measured on 96 hrs post infection relative to control; type: functional; parameters: scale not given: the % may be the effect or the level left
Plasmodium berghei [12] = assay: Antimalarial activity against Plasmodium berghei infected in NMRI mouse assessed as mean survival time at 30 mg/kg, po qd for 4 days starting 4 hrs post infection measured on 96 hrs post infection (reference value: 4 days); type: functional
Plasmodium falciparum [13] = assay: Antimalarial activity against Plasmodium falciparum infected in SCID mouse engrafted with human erythrocytes assessed as reduction in parasitemia at 13 mg/kg, po qd for 4 days relative to control; type: functional; parameters: scale not given: the % may be the effect or the level left
Plasmodium falciparum [14] = assay: Antimalarial activity against Plasmodium falciparum infected in SCID mouse engrafted with human erythrocytes assessed as reduction in parasitemia at 5 mg/kg, po qd for 4 days relative to control; type: functional; parameters: scale not given: the % may be the effect or the level left
Plasmodium falciparum [15] = assay: Antimalarial activity against Plasmodium falciparum infected in SCID mouse engrafted with human erythrocytes assessed as reduction in parasitemia at 50 mg/kg, po qd for 4 days relative to control; type: functional; parameters: scale not given: the % may be the effect or the level left; how it was run: as §4

Structure (SMILES)	IC50 (Plasmodium falciparum [1])	IC50 (Plasmodium falciparum [2])	IC50 (Plasmodium falciparum [3])	IC50 (HeLa)	selectivity ratio [4]	IC50 [10]	also measured
CC(=O)ON(C)C(=O)CCC(c1ccc(F)c(F)c1)P(=O)(OCOC(=O)OC(C)C)OCOC(=O)OC(C)C (stereo not given)	0.008 µM	0.013 µM	0.061 µM	188 µM	23500		
CN(O)C(=O)CCC(c1ccc(F)c(F)c1)P(=O)(O)O (stereo not given)			0.083 µM	> 1000 µM	> 2500	0.0034 µM	Activity (Plasmodium berghei [5]): 57%; Survival (Plasmodium berghei [6]): 6 days; Activity (Plasmodium berghei [7]): 62%; Survival (Plasmodium berghei [8]): 6.7 days; Activity (Plasmodium falciparum [9]): 0%
CC(C)(C)C(=O)OCOP(=O)(CCCN(O)C=O)OCOC(=O)C(C)(C)C	0.49 µM	0.48 µM	1.8 µM				
CCCCOC(=O)OCOP(=O)(OCOC(=O)OCCCC)C(CCC(=O)NO)c1ccc(F)c(F)c1 (stereo not given)	0.009 µM	0.039 µM	0.1 µM			> 1000 µM	
CC(=O)N(O)CCCP(=O)(OCOC(=O)C(C)(C)C)OCOC(=O)C(C)(C)C	0.028 µM	0.041 µM					
CC(C)OC(=O)OCOP(=O)(OCOC(=O)OC(C)C)C(OCC(=O)N(C)O)c1ccc(F)c(F)c1 (stereo not given)	0.029 µM	0.035 µM	0.031 µM				
CC(C)OC(=O)OCOP(=O)(OCOC(=O)OC(C)C)C(CCC(=O)NO)c1ccc(F)c(F)c1 (stereo not given)	0.029 µM	0.049 µM				> 1000 µM	
O=C(CCC(c1ccc(F)c(F)c1)P(=O)(O)O)NO (stereo not given)	0.65 µM		0.21 µM			0.0028 µM	
CCCCOC(=O)OCOP(=O)(OCOC(=O)OCCCC)C(CCC(=O)N(C)O)c1ccc(F)c(F)c1 (stereo not given)	0.005 µM	0.013 µM		190 µM	38000	> 1000 µM	
O=CN(O)CCCP(=O)(O)O [FOSMIDOMYCIN]			1.3 µM			0.16 µM	
CC(C)OC(=O)OCOP(=O)(OCOC(=O)OC(C)C)C(CCC(=O)N(C)OC(=O)C(C)(C)C)c1ccc(F)c(F)c1 (stereo not given)	0.034 µM	0.043 µM	0.22 µM			> 1000 µM	
C[C@H]1[C@H](OC(=O)CCC(=O)O)O[C@@H]2O[C@@]3(C)CC[C@H]4[C@H](C)CC[C@@H]1[C@@]24OO3 [ARTESUNATE]							Activity (Plasmodium berghei [11]): 99%; Survival (Plasmodium berghei [12]): 10 days; Activity (Plasmodium falciparum [13]): 90%; Activity (Plasmodium falciparum [14]): 90%
CCCCOC(=O)OCOP(=O)(OCOC(=O)OCCCC)C(OCC(=O)N(C)O)c1ccc(F)c(F)c1 (stereo not given)	0.009 µM	0.014 µM	0.031 µM	190 µM	21100		
CCNC(=O)ON(C)C(=O)CCC(c1ccc(F)c(F)c1)P(=O)(OCOC(=O)OC(C)C)OCOC(=O)OC(C)C (stereo not given)	0.012 µM	0.014 µM	0.072 µM	168 µM	14000	> 1000 µM	Activity (Plasmodium falciparum [15]): 0%
CN(O)C(=O)COC(c1ccc(F)c(F)c1)P(=O)(O)O (stereo not given)			0.52 µM	> 1000 µM	> 7690	0.012 µM	
O[C@@H](c1cc(C(F)(F)F)nc2c(C(F)(F)F)cccc12)[C@H]1CCCCN1 (relative stereo) [(S,R)-MEFLOQUINE]							Activity (Plasmodium berghei [11]): 99.9%; Survival (Plasmodium berghei [12]): 29 days
CCOC(=O)ON(C)C(=O)CCC(c1ccc(F)c(F)c1)P(=O)(OCOC(=O)OC(C)C)OCOC(=O)OC(C)C (stereo not given)	0.018 µM	0.028 µM	0.13 µM	205 µM	11400	> 1000 µM	
CCN(CC)CCCC(C)Nc1ccnc2cc(Cl)ccc12 (stereo not given) [CHLOROQUINE]							Activity (Plasmodium falciparum [13]): 90%; Activity (Plasmodium falciparum [14]): 90%
CC(C)OC(=O)OCOP(=O)(OCOC(=O)OC(C)C)C(CCC(=O)N(C)O)c1ccc(F)c(F)c1 (stereo not given)	0.007 µM	0.008 µM				887 µM	
CC(=O)N(O)CCCP(=O)(O)O [FR-900098]	0.16 µM	0.16 µM	0.35 µM			0.015 µM	
